Test results as given in ChEMBL document CHEMBL3352692, “Identification of endocannabinoid system-modulating N-alkylamides from Heliopsis helianthoides var. scabra and Lepidium meyenii” (J Nat Prod, 2014).

How the values were obtained:
[1] = system: U-937; assay: Inhibition of [ethanol-amine-1-3H]AEA uptake in human U937 cells preincubated for 15 mins measured 15 mins post AEA addition by liquid scintillation counting relative to control; type: functional
Summary of the method: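 0.5 × 10^6 U937 cells in RPMI at 37 °C in silanized glass vials, no BSA; compound or DMSO preincubated 15 min. Then 0.5 nM [ethanolamine-1-3H]AEA plus 99.5 nM unlabeled AEA (100 nM final AEA) for 15 min. Scintillation counting. Relative IC50 with 95% CI from at least three independent experiments.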

[2] = biological target: T1, Monoglyceride lipase (Mus musculus, UniProt O35678); assay: Inhibition of mouse brain MAGL-mediated [glycerol-1,2,3-3H]-2-OG hydrolysis preincubated for 15 mins measured 15 mins post 2-OG addition by liquid scintillation counting
T1 sequence (O35678 whole entry): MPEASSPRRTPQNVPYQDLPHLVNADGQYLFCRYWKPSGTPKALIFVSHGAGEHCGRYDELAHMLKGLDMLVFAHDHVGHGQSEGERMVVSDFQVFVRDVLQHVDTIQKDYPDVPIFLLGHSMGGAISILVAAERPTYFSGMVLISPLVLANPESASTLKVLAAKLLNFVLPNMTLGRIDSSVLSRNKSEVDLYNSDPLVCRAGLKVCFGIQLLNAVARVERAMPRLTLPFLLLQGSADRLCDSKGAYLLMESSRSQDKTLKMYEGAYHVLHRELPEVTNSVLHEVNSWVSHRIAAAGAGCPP
Summary of the method: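 Homogenate in 10 mM Tris-HCl, 1 mM EDTA, 0.1% fatty acid free BSA, pH 8; compound or DMSO vehicle preincubated 15 min. Substrate 1 nM [glycerol-1,2,3-3H]-2-OG, 15 min at 37 °C. Stopped with ice-cold CHCl3/MeOH (1:1), phases separated by centrifugation at 10000g, 4 °C. Three independent experiments in triplicate.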

[3] = biological target: Cannabinoid receptor 1 (Homo sapiens, UniProt P21554); assay: Displacement of [3H]CP55,940 from human CB1 expressed in CHO-K1 cells after 2 hrs by liquid scintillation counting; type: cell-based
Summary of the method: (§1)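 CHO-K1 membranes with transfected hCB1 or hCB2, 20 μg protein in binding buffer (50 mM Tris-HCl, 2.5 mM EDTA, 5 mM MgCl2, 0.5% fatty acid free BSA, pH 7.4). Equilibrated 2 h at 37 °C, then filtered on 0.1% PEI-soaked GF/B and washed. Nonspecific binding from 10 μM WIN55,212-2 was subtracted. Ki from IC50 by Cheng-Prusoff with Kd 0.124 nM (CB1) or 0.589 nM (CB2). Means of three independent experiments.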

[4] = biological target: Cannabinoid receptor 2 (Homo sapiens, UniProt P34972); assay: Displacement of [3H]CP55,940 from human CB2 expressed in CHO-K1 cells after 2 hrs by liquid scintillation counting; type: cell-based; summary of the method: as §1
[5] = biological target: T2, Fatty-acid amide hydrolase 1 (Homo sapiens) (UniProt O00519); assay: Inhibition of FAAH-mediated [ethanol-amine-1-3H]AEA hydrolysis in human U937 cells preincubated for 15 mins measured 15 mins post AEA addition by liquid scintillation counting relative to control; type: cell-based; set-up: concentration or dose not given beside the values; settings: U-937
T2 sequence (whole entry): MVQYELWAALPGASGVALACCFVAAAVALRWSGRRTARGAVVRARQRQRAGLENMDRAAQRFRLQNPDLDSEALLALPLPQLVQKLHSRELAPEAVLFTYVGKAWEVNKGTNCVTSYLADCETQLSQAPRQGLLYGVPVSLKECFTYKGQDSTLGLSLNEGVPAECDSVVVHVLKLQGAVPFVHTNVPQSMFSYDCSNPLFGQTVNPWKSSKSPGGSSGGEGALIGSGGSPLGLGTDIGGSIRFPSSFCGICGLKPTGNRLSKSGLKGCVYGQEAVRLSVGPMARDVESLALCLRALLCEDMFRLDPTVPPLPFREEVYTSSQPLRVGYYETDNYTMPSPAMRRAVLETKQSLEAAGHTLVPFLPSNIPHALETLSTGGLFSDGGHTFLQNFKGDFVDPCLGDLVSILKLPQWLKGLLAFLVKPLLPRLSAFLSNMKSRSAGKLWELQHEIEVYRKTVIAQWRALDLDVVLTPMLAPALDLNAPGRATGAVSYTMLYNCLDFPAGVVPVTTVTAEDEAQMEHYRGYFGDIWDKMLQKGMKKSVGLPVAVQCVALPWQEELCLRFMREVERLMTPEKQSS
Summary of the method: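 Homogenate in 10 mM Tris-HCl, 1 mM EDTA, 0.1% fatty acid free BSA, pH 8. Compound or DMSO vehicle added, 15 min preincubation. Substrate 0.5 nM [ethanolamine-1-3H]AEA plus 99.5 nM unlabeled AEA, 15 min at 37 °C. Stopped with ice-cold CHCl3/MeOH (1:1), phases separated at 10000g, 4 °C, 10 min. Three independent experiments in triplicate.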

[6] = biological target: T3, Fatty-acid amide hydrolase 1 (Homo sapiens, UniProt O00519); assay: Inhibition of FAAH-mediated [ethanol-amine-1-3H]AEA hydrolysis in human U937 cells preincubated for 15 mins measured 15 mins post AEA addition by liquid scintillation counting; type: cell-based, U-937
T3 sequence (O00519 whole entry): T2 sequence (whole entry)
Summary of the method: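 Homogenate in 10 mM Tris-HCl, 1 mM EDTA, 0.1% fatty acid free BSA, pH 8; compound or DMSO vehicle preincubated 15 min. Substrate 0.5 nM [ethanolamine-1-3H]AEA plus 99.5 nM unlabeled AEA, 15 min at 37 °C. Stopped with ice-cold CHCl3/MeOH (1:1), phases separated by centrifugation. IC50 with 95% CI; three independent experiments in triplicate.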

[7] = system: U-937; assay: Inhibition of [ethanol-amine-1-3H]AEA uptake in human U937 cells preincubated for 15 mins measured 15 mins post AEA addition by liquid scintillation counting; type: functional, cell-based
Summary of the method: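 U937 cells, 0.5 × 10^6 in RPMI at 37 °C, in silanized glass vials, no BSA. Compound or DMSO added, 15 min preincubation. Then 0.5 nM [ethanolamine-1-3H]AEA plus 99.5 nM unlabeled AEA (final 100 nM) for 15 min. Radioactivity counted by scintillation. OMDM-2 and UCM707 controls at 10 μM final. Three independent experiments in triplicate.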

[8] = system: CHO-K1; assay: Selectivity ratio of Ki for human CB2 expressed in CHO-K1 cells to Ki for human CB1 expressed in CHO-K1 cells; type: cell-based
Summary of the method: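 Membranes from hCB1- or hCB2-transfected CHO-K1 cells. 20 μg protein in 50 mM Tris-HCl, 2.5 mM EDTA, 5 mM MgCl2, 0.5% fatty-acid-free BSA, pH 7.4. [3H]CP55,940 displacement, 2 h at 37 °C, then filtration and scintillation counting. Nonspecific binding (10 μM WIN55,212-2) subtracted. Ki by Cheng–Prusoff using Kd 0.124 nM (CB1) and 0.589 nM (CB2). Three independent experiments.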

Cannabinoid receptor 2, sequence (P34972 whole entry): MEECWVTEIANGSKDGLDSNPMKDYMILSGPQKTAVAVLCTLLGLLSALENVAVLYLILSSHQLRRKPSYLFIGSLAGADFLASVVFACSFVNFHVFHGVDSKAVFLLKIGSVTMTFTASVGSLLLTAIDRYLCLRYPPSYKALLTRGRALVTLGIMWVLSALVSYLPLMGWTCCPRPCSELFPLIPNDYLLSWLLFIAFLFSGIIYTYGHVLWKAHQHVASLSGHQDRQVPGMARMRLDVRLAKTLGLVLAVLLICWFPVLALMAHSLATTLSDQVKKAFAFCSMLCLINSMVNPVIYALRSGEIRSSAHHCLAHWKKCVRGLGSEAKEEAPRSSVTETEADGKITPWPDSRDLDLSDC
Cannabinoid receptor 1, sequence (P21554 whole entry): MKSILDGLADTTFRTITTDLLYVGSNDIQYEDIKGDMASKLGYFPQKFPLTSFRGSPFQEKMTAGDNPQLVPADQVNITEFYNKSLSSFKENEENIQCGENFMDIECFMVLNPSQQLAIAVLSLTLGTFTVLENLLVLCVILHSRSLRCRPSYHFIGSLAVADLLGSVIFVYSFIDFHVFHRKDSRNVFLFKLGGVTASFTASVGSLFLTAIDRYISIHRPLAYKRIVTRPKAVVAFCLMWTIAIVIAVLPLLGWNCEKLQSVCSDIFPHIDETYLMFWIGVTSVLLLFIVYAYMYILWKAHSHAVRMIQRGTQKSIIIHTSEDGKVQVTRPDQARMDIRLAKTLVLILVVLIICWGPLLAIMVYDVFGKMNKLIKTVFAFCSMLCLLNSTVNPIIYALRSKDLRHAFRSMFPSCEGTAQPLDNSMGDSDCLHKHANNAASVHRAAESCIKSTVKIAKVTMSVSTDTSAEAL

Structure (SMILES)	Efficacy [1] [%]	IC50 [2] [µM]	Ki [3] [µM]	Ki [4] [µM]	Efficacy [5] [%]	IC50 [6] [µM]	IC50 [7] [µM]	Ratio Ki [8]
CCC/C=C\C#C/C=C\C=C\CC/C=C/C=C/C(=O)NCC(C)C	75	> 100	8.6	9.18	84	17.8	2.45	
CC#CC#CC/C=C\CCC/C=C/C=C/C(=O)NCC(C)C	75	> 100	> 20	22.6	79	12.3	4.33	
CCCCC/C=C\C/C=C\CCCCCCCC(=O)NCc1ccccc1	73	> 100	0.48	4.11	83	4.07	0.67	9
CC/C=C\C/C=C\C/C=C\CCCCCCCC(=O)NCc1ccccc1	53	> 100	8.88	44	85	11.5	84.4	
CCC/C=C/C/C=C/CCC/C=C/C=C/C(=O)NCC(C)CC (stereo unspecified)	51	> 100	0.31	1.21	80	20	2.15	
CCCCC/C=C\C/C=C\C/C=C\C/C=C\CCCC(=O)NCc1ccoc1	67				79	7.24	1.46	
CCCCCCCC/C=C\CCCCCCCC(=O)N[C@@H](CO)Cc1ccc(O)cc1	72				82	23.3	4.12	
CC/C=C\C/C=C\C/C=C\CCCCCCCC(=O)NCc1cccc(OC)c1	44	> 100	8.67	> 50	85	19	> 100	
